Assay outcomes deposited in PubChem BioAssay by several laboratories.
Beta cell apopt: beta cell apoptosis inhibition; INS-1E cytokine-induced death, ATP luminescence, 48 h; percent of positive-control rescue, neutral wells zero; protection from apoptosis, % (test concentration not listed); actives 0.8% (n = 300,000);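 active = Every replicate reaches about 75%, or at least half do and their mean reaches it too, limit read from the data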;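 note: 0% = cytokine-treated negative control wells and 100% = positive control rescue; higher means more ATP so stronger rescue from cytokine killing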
T cruzi inh: T. cruzi replication inhibition; T. cruzi beta-gal in NIH3T3, luminescence, 90 h; inhibition, % (concentration not given with the values); actives 1.4% (n = 300,000); AID 1885;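 active = mean inhibition across valid replicates above about 55%, limit read from the data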;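 note: signal also drops with host cell toxicity which is not excluded here; 0% = plate median of DMSO wells and 100% = zero luminescence signal; higher percent means less beta-gal luminescence so fewer parasites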
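Incubation – ≥90 h infection period, 3 h prior cell attachment · System – NIH/3T3 fibroblasts plus reporter T. cruzi · Doses – compound pinned at 50 nL/well, DMSO · Read-out basis – percent inhibition of parasite-derived β-gal signal · Signal – luminescent β-galactosidase signal after 60 min lysis · Also added – 5000 T. cruzi trypomastigotes/well · Medium – Low-serum DMEM with 2% FBS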
SKKanGAS inh: inhibitors of SKKanGAS S. pyogenes growth in kanamycin (SK-promoter or general growth effect). BacTiter-Glo, 6 h. inhibition, % at 7.5 µM. actives 1.3% (n = 300,000);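 active = mean replicate score, as percent of positive control median, at least 50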;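 note: strain carries kanamycin resistance gene driven by streptokinase promoter and grows in 40 µg/ml kanamycin; loss of luminescence reflects streptokinase promoter inhibition or plain growth inhibition; 0% = median of DMSO wells and 100% = positive control at its reference dose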
CSC inhib: blocks cancer stem cells | cancer stem cell-like cells viability, luminescence | actives 1.1% (n = 300,000) | inhibition, % at 7.5 µM; in the data active = inhibition above about 75%; tested in HMLE shEcad cells
L major viab: Leishmania major promastigote growth inhibition; Leishmania major promastigotes, resazurin fluorescence viability; actives 9% (n = 200,000); inhibition, % at 10 µM; in the data active = inhibition above about 50%;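 note: promastigotes grown with compound for 44 hours at 28 °C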
Mdm2-MdmX inh: human Mdm2/MdmX binding inhibition; O15151+Q00987; SaOS-2 split-luciferase Mdm2/MdmX complementation, luminescence; inhibition, % at 8 µM; actives 3% (n = 330,000);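 active = inhibition of at least 50% at 8 µM in the primary screen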
Target sequence (O15151 whole entry, looked up): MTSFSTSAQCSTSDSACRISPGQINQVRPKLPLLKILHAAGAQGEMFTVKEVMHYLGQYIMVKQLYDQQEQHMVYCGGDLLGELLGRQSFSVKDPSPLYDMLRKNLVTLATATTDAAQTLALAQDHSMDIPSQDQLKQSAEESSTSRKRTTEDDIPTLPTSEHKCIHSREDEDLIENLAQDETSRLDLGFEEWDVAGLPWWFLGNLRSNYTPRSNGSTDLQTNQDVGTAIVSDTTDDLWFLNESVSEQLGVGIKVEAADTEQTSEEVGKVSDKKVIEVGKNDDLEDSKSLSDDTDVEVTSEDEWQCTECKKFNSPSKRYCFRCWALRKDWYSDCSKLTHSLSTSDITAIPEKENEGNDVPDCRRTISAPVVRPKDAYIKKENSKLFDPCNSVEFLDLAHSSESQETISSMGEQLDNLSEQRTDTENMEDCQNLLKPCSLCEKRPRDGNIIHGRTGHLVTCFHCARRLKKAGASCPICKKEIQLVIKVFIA
Target sequence (Q00987 whole entry, looked up): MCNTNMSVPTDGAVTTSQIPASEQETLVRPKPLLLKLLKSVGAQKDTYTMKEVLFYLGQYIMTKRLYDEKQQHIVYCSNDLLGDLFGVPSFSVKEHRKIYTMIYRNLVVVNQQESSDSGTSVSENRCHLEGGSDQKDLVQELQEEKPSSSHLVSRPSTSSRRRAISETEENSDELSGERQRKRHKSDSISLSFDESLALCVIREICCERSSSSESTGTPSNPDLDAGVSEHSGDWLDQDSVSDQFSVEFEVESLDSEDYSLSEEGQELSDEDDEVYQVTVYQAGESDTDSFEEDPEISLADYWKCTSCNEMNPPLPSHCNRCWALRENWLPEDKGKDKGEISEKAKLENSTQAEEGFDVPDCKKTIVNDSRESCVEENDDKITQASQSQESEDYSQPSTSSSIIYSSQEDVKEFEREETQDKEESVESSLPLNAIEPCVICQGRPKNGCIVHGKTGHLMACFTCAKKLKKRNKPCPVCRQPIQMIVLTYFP
The depositor's hits bear a star. This is a sample that favours compounds with a hit; in the whole collection about 9.4% have one here.

Screening CC(=O)Nc1ccc(S(=O)(=O)N2CCN(C(C)CCc3ccccc3)CC2)cc1 (stereo not given) returned Beta cell apopt -11.9, T cruzi inh -19.8, SKKanGAS inh 0.5, CSC inhib -2.2, L major viab 85.5* and Mdm2-MdmX inh 5.5.
For COc1ccc(S(=O)(=O)N2CCCCC2)cc1NC(=O)CCCOc1ccc(C)cc1 the results were Beta cell apopt 4.4, CSC inhib 2.0 and Mdm2-MdmX inh 20.0.
For CCC(NC(=O)C1CCCC1)c1ccccc1 (stereo not given) the results were Beta cell apopt -5.2, T cruzi inh -1.1, SKKanGAS inh 6.6, CSC inhib -1.4 and Mdm2-MdmX inh -2.7.
For CCCNC(=O)c1ccccc1NS(=O)(=O)c1ccc(OC)c(OC)c1 the results were Beta cell apopt -1.2, T cruzi inh -3.0, SKKanGAS inh 2.3, CSC inhib -9.1, L major viab -3.2 and Mdm2-MdmX inh -4.4.
CN(C)c1ccc(O)c2c1CC1CC3[C@@H](N(C)C)C(=O)C(C(N)=O)=C(O)[C@]3(O)C(=O)C1=C2O (stereo not given in full) was read as Beta cell apopt -10.9, T cruzi inh -15.0, SKKanGAS inh 105.6*, CSC inhib -10.6, L major viab 83.4* and Mdm2-MdmX inh -21.2.
Screening O=C(Nc1nc2ccc(SC(F)F)cc2s1)c1ccc2c(c1)S(=O)(=O)c1ccccc1C2=O returned Beta cell apopt 4.0, T cruzi inh -24.1, SKKanGAS inh 23.6, CSC inhib -2.1, L major viab 85.8* and Mdm2-MdmX inh 47.0.
For Cc1ccc(NC(=O)c2ccc(NCCc3ccccc3)c([N+](=O)[O-])c2)cc1F the results were Beta cell apopt 1.8, T cruzi inh 10.3, SKKanGAS inh 3.6, CSC inhib 5.4, L major viab 88.6* and Mdm2-MdmX inh 49.5.
`COc1ccc(CN2CC[C@H]3C=CCc4cccc(c43)C2)cc1` gave Beta cell apopt 7.3, CSC inhib 12.9 and Mdm2-MdmX inh -1.0.
Screening Clc1ccc(-c2csc(Nc3cccnc3)n2)cc1 returned Beta cell apopt -16.2, T cruzi inh 58.5*, SKKanGAS inh -8.1, CSC inhib 6.1 and Mdm2-MdmX inh -10.6.
Screening CCCCCc1c(C)nc(Nc2nc(C)c3cc(OC)ccc3n2)[nH]c1=O returned Beta cell apopt 41.3, T cruzi inh 46.4, SKKanGAS inh 18.5, CSC inhib -8.7, L major viab 98.7* and Mdm2-MdmX inh 24.9.
For CCOC(=O)C1(Cc2ccccc2C)CCCN(C(=O)CCc2cccnc2)C1 (stereo not given) the results were Beta cell apopt 1.7, T cruzi inh 9.0, SKKanGAS inh 3.8, CSC inhib -12.2, L major viab -0.7 and Mdm2-MdmX inh -24.3.
`O=S(=O)(/C(=C/c1ccc(C(F)(F)F)cc1)c1nc2ccccc2[nH]1)c1ccccc1` gave Beta cell apopt 99.7*, T cruzi inh 40.9, SKKanGAS inh 2.7, CSC inhib 100.8* and L major viab 100.4*.
Screening O=C(N/N=C\c1ccc([N+](=O)[O-])o1)C1COc2ccccc2O1 (stereo not given) returned T cruzi inh 61.2*, SKKanGAS inh -5.5, CSC inhib 9.0, L major viab 100.0* and Mdm2-MdmX inh 18.8.
Screening COc1cc(/C=N/OCC(=O)Nc2cc(C)cc(C)c2)ccc1OCc1ccc(Cl)cc1 returned Beta cell apopt -8.0, T cruzi inh 12.0, SKKanGAS inh -5.7, CSC inhib 37.1, L major viab 96.2* and Mdm2-MdmX inh -211.4.
CC1(C)O[C@@H]2[C@H](O1)[C@@H](COS(=O)(=O)O)O[C@H]2n1c(=S)[nH]c2c(=O)[nH]c(N)nc21 was read as Beta cell apopt -4.4, CSC inhib 1.1 and Mdm2-MdmX inh -0.8.
`COc1ccc(-n2cc(CNCc3cccnc3)c(-c3cccc(F)c3)n2)cc1` gave Beta cell apopt 3.6, T cruzi inh 25.8, SKKanGAS inh 5.0, CSC inhib -3.0, L major viab 47.5 and Mdm2-MdmX inh 5.3.
Screening Cn1c(O)c(N=Nc2nc(-c3ccccc3)cs2)c2ccccc21 returned Beta cell apopt -0.7, T cruzi inh -15.8, SKKanGAS inh inconclusive, CSC inhib 3.7, L major viab 65.8* and Mdm2-MdmX inh -13.2.
C(=C\c1ccccc1)/CSc1nnc(-c2ccccc2)n1Cc1ccco1 was read as Beta cell apopt 16.6, T cruzi inh -18.0, SKKanGAS inh 0.6, CSC inhib 65.7, L major viab 85.1* and Mdm2-MdmX inh 36.1.
Screening CC(=O)c1ccc([N+](=O)[O-])c(CS(=O)(=O)c2ccccc2)c1 returned Beta cell apopt 3.9, T cruzi inh 2.5, SKKanGAS inh 8.4, CSC inhib -1.3 and Mdm2-MdmX inh 18.1.
CC1CCN(c2nc3ccccc3nc2C(C#N)C(=O)NC2CCCCC2)CC1 (stereo not given) was read as Beta cell apopt -8.8, T cruzi inh 4.9, SKKanGAS inh 67.6*, CSC inhib -2.5 and Mdm2-MdmX inh 9.4.
O=C(Cn1c(=O)cnc2ccccc21)Nc1cccc(S(=O)(=O)N2CCOCC2)c1 was read as Beta cell apopt -0.3, CSC inhib 4.6 and Mdm2-MdmX inh -19.1.
For O=C(Cn1ccc2cc(S(=O)(=O)N3CCCCC3)ccc21)NCc1ccccc1F the results were Beta cell apopt -6.0, T cruzi inh 7.0, SKKanGAS inh 11.9, CSC inhib -13.0 and Mdm2-MdmX inh 0.0.
Screening COc1cccc(CN2CCC(C(=O)N3CCN(c4ccccc4F)CC3)CC2)c1 returned Beta cell apopt -16.3, T cruzi inh 9.2, SKKanGAS inh -0.7, CSC inhib 7.8, L major viab 89.1* and Mdm2-MdmX inh 2.6.
Screening OC(COC(c1ccc(F)cc1)c1ccc(F)cc1)CN1CCCC1 (stereo not given) returned Beta cell apopt -5.1, T cruzi inh -33.2, SKKanGAS inh 3.5, CSC inhib -3.2 and Mdm2-MdmX inh -11.5.
CCCN(CCC)CCCNc1ccc(C(=O)Nc2cccc(OC)c2)cc1[N+](=O)[O-] was read as T cruzi inh 13.4, SKKanGAS inh -7.0, L major viab 97.5* and Mdm2-MdmX inh 42.8.
Cn1c(=O)c2c(ncn2CC(=O)N2CCN(S(=O)(=O)c3ccccc3)CC2)n(C)c1=O was read as Beta cell apopt -6.1, T cruzi inh 7.2, SKKanGAS inh 0.1, CSC inhib -8.8 and Mdm2-MdmX inh -5.2.
For O=C(CNC(=S)N(Cc1ccccc1)Cc1cccnc1)NCCc1ccccc1 the results were Beta cell apopt -0.7, T cruzi inh 46.9, SKKanGAS inh 18.8, CSC inhib 2.5, L major viab 29.1 and Mdm2-MdmX inh -10.8.
For O=[N+]([O-])c1ccc(OCCCCCN2CCOCC2)cc1 the results were Beta cell apopt -2.3, T cruzi inh -20.3, SKKanGAS inh 2.2, CSC inhib 17.8 and Mdm2-MdmX inh 19.2.
